Measurements published in ChEMBL document CHEMBL3861968, “Neuroactive and Anti-inflammatory Frankincense Cembranes: A Structure-Activity Study” (J Nat Prod, 2016).

Legend:
Assay type in all cases: cell-based
[1] = biological target: T1, Heat sensitive channel TRPV3 (Rattus norvegicus, UniProt Q4QYD9); test: Antagonist activity at rat TRPV3 overexpressed in HEK293 cells assessed as inhibition of thymol-induced increase in intracellular Ca2+ levels preincubated for 5 mins prior to thymol-stimulation by Fluo-4AM dye-based spectrofluorometry
T1 sequence (Q4QYD9 whole entry): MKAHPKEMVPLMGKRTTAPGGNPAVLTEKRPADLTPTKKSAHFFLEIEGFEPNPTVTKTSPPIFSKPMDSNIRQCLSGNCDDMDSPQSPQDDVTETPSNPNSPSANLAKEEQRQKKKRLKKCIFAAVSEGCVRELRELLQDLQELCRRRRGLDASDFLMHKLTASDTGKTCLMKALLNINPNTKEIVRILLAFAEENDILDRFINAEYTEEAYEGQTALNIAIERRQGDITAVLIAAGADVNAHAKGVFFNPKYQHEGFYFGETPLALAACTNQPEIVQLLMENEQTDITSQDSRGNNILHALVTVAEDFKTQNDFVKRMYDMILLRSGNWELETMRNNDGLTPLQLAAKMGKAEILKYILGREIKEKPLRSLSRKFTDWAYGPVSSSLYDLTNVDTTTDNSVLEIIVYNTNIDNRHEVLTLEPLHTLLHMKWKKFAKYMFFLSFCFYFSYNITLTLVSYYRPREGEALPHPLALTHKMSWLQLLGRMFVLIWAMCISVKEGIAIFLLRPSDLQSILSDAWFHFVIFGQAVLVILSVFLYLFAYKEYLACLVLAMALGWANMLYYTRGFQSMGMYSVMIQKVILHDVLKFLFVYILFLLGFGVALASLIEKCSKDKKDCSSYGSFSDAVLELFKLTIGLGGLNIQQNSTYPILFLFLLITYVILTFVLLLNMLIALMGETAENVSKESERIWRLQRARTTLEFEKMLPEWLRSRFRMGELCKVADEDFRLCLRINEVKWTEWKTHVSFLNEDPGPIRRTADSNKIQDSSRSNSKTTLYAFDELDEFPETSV
Method in brief: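 Compounds added 5 min before thymol (100 μM). Thymol-alone response taken as 100%. IC50 of inhibition of the [Ca2+]i rise taken from sigmoidal variable-slope fit. At least triplicate. ANOVA with Bonferroni.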

[2] = Inhibition of TNFalpha-induced NFkappaB activation in mouse NIH-3T3 cells expressing NFkappaB (unknown origin) preincubated for 15 mins followed by TNFalpha addition measured after 6 hrs by luciferase reporter gene assay; conditions: NIH3T3
[3] = biological target: T1, Heat sensitive channel TRPV3; test: Activation of rat TRPV3 overexpressed in HEK293 cells assessed as increase in 2-aminoethoxydiphenyl borate-induced intracellular calcium concentration by Fluo-4AM dye-based spectrofluorometry
Method in brief: (§1)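 Stable rat TRPV3 HEK293 cells in MEM with 10% FBS, 37 °C, 5% CO2. Pre-sensitized with 2-APB (100 μM). Loaded 1 h at room temperature with Fluo-4 AM (4 μM), washed, held in Tyrode's buffer pH 7.4 in a stirred cuvette. Untransfected HEK293 baseline subtracted. EC50 taken from sigmoidal variable-slope fit. Efficacy expressed relative to 4 μM ionomycin. At least triplicate.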

[4] = biological target: T2, Heat sensitive channel TRPV3 (Rattus norvegicus) (UniProt Q4QYD9); test: Activation of rat TRPV3 overexpressed in HEK293 cells assessed as increase in 2-aminoethoxydiphenyl borate-induced intracellular calcium concentration by Fluo-4AM dye-based spectrofluorometry relative to ionomycin; method in brief: as §1
T2 sequence (whole entry): T1 sequence (Q4QYD9 whole entry)

[5] = biological target: T3, Transient receptor potential cation channel subfamily V member 3 (Mus musculus, UniProt Q8K424); test: Agonist activity at mouse YFP-tagged TRPV3 expressed in HEK293 cells assessed as increase in calcium influx by Fluo-2-AM dye based microscopic analysis
T3 sequence (Q8K424 whole entry): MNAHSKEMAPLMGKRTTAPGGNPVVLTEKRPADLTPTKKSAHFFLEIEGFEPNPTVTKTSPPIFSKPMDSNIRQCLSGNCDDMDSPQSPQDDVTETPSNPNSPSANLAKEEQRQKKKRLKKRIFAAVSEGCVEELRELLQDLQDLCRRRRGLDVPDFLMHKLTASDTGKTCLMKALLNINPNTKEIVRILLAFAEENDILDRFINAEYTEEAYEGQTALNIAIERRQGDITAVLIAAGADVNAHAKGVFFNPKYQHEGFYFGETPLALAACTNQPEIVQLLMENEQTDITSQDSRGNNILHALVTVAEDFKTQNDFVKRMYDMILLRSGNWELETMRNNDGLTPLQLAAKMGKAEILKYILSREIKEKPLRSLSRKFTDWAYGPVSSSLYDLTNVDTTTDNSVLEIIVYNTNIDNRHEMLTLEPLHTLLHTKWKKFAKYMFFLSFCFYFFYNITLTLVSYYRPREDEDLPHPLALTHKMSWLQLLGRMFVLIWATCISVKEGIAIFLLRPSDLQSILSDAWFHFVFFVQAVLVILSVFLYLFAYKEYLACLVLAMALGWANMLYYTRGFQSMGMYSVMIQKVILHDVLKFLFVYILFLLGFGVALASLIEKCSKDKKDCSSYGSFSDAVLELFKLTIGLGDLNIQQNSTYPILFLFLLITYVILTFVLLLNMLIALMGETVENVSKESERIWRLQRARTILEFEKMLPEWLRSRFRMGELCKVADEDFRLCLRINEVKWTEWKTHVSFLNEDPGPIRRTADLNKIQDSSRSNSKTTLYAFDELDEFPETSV

Structure (SMILES)	IC50 [1]	IC50 [2]	EC50 [3]	Emax [4]	EC50 [5]
C/C1=C\C[C@]2(C(C)C)CC[C@@](C)(O2)[C@@H](O)CC/C(C)=C/CC1 [INCENSOLE]	2.1 µM	> 50 µM	2.1 µM	65.1%	
CCCCCCCCC(=O)O[C@H]1CC/C(C)=C/CC/C(C)=C/C[C@]2(C(C)C)CC[C@@]1(C)O2		35.5 µM			
C/C1=C\CC/C(C)=C/C[C@](O)(C(C)C)CC/C(C)=C/CC1	0.15 µM	> 50 µM	0.17 µM	62.4%	
NC(=O)c1sc(-c2ccsc2)cc1N		7.9 µM			
CC1=C2CC/C(C)=C/CC[C@]3(C)O[C@@H]3CC/C(C)=C/[C@@H]2OC1=O	> 100 µM	> 50 µM	30.1 µM	21.3%	
C/C1=C\C[C@]2(C(C)C)CC[C@@](C)(O2)[C@H](O)CC/C(C)=C/CC1	12.3 µM	> 50 µM	7.3 µM	38%	
C/C1=C\C[C@]2(C(C)C)CC[C@@](C)(O2)[C@@H](OC(=O)c2ccccc2)CC/C(C)=C/CC1		> 50 µM			
Cc1ccc(C(C)C)c(O)c1 [THYMOL]			29 µM	49.4%	
C/C1=C\C[C@]2(C(C)C)CC[C@@](C)(O2)C(=O)CC/C(C)=C/CC1		> 50 µM			
C/C1=C\C[C@]2(C(C)C)CC[C@@](C)(O2)[C@@H](OC(=O)Cc2ccccc2)CC/C(C)=C/CC1	21.7 µM	22.4 µM	1.2 µM	25.6%	
CC(=O)O[C@H]1CC/C(C)=C/CC/C(C)=C/C[C@]2(C(C)C)CC[C@@]1(C)O2	2.2 µM	> 50 µM	1.4 µM	43.4%	16 µM
C/C1=C\CC[C@]2(C)O[C@@H]2C[C@]2(C(C)C)CC[C@@](C)(O2)[C@@H](O)CC1	> 100 µM	> 50 µM	25.4 µM	27.2%	
CC(=O)O[C@H]1CC[C@@]2(C)O[C@H]2CC/C(C)=C/C[C@]2(C(C)C)CC[C@@]1(C)O2	21.1 µM	> 50 µM	8.6 µM	31.6%	
CC1=C2CC/C(C)=C/CC[C@]3(C)O[C@@H]3CC/C(C)=C/[C@@H]2OC1		> 50 µM			
CC(=O)O[C@H]1CC/C(C)=C/CC[C@]2(C)O[C@@H]2C[C@]2(C(C)C)CC[C@@]1(C)O2	13.2 µM	> 50 µM	8.8 µM	57.7%	
C/C1=C\C[C@]2(C(C)C)CC[C@@](C)(O2)[C@@H](OC(=O)/C=C/c2ccccc2)CC/C(C)=C/CC1		> 50 µM			
